Rows were chosen to be rich in hits. Some 3.3% of all compounds tested hit in one or more screens of this group.
Arrestin-AP2 inh: inhibitors of human beta-arrestin and AP2 interaction | inhibition, % at 10 µM | AID 504490 | hit rate 0.31% among 340,000 | FITC-arrestin peptide / GST-AP2 beads, flow cytometry; AP2 beta2 appendage carries R879A mutation;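 active = inhibition above a set limit, near 3 SD of compounds lacking own fluorescence, cut at about 54% in these data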;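 note: plate controls were DMSO wells for no effect and 5 µM unlabelled arrestin peptide for full effect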
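test system = AP2 appendage R879A on GSH beads | buffer or medium = PBS plus Tween 20 (0.05%) and BSA (0.1%) | incubation = 12 min plus 1 h, RT | detection = bead flow cytometry, FITC channel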
M18AAP inhibitor: blocks P. falciparum M18 aspartyl aminopeptidase | recombinant PfM18AAP, H-Glu-NHMec fluorogenic cleavage | inhibition, % at 7.35 µM | hit rate 1.2% among 290,000 | AID 1822;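 active = inhibition above the campaign mean inhibition over all tested compounds plus 3 SD, cut at about 28% in these data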;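 note: 0% = plate median of test compound wells and 100% = 2 mM ZnCl2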
CendR NRP1 mod: NRP-1/CendR interaction modulation; hit rate 0.85% among 360,000; O14786; FAM-RPARPAR peptide binding to NRP-1, fluorescence polarization; inhibition, % at 25 µM;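 active = inhibition or corrected inhibition above about 18%, plus a signal ratio from 0.5 to 1.5, limit read from the data, passing the limit was not always enough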
sPLA2-III inh: Blocks human group III sPLA2 activity | hit rate 0.56% among 370,000 | QFRET BODIPY PC-A2 liposome hydrolysis, fluorescence | Q9NZ20 | AID 743126 | inhibition, % at 12.2 µM;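 active = inhibition above mean plus 3 SD of compounds lying within the high and low control bounds, cut at about 19% in these data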;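 note: 0% = median of test compound wells and 100% = no enzyme DMSO wells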
HTR2A ag: mouse HTR2A agonism via beta-arrestin recruitment | AID 624169 | CHO-K1 mHTR2A beta-arrestin complementation, luminescence; percent of 30 µM serotonin response | activation, % at 7.6 µM | hit rate 0.66% among 360,000 | P35363;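 active = activation above a run cutoff, the mean activation of all tested compounds plus 3 SD, cut at about 14% in these data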;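 note: 0% = plate median of compound wells and 100% = 30 µM serotonin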
Target sequence (P35363 whole entry, looked up): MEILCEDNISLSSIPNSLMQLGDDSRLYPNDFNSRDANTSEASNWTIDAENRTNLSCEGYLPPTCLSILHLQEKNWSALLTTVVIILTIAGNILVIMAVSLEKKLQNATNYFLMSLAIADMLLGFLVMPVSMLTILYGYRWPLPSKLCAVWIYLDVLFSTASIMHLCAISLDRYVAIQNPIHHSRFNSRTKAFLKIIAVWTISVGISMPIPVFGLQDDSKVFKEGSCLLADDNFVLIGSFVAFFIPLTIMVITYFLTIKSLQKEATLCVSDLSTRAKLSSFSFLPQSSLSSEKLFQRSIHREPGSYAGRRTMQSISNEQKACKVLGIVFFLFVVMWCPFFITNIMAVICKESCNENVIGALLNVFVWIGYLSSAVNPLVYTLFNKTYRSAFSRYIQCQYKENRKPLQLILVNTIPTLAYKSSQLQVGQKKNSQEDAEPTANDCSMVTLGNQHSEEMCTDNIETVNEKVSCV
Hep lipid drop: modulators of hepatic lipid droplet formation | AML12 mouse hepatocytes, oleate lipid droplets, BODIPY imaging | hit rate 0.4% among 240,000 | inhibition, % at 6.5 µM | AID 1656;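 active = lipid droplet intensity inhibited by at least 50%, with more than 500 cells counted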
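Assay system: AML12 hepatocytes (mouse); Probe or stimulus: oleic acid at 100 µM to induce lipid droplet formation; Dosing: compound at 6.5 µM only; Schedule: compound with oleate, overnight; Detection: fluorescence imaging, 20x objective, two fields per well; Measure: % inhibition of lipid droplet signal.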
Lipid drop inh: hepatic lipid droplet formation inhibition, confirmed. shares compounds with Hep lipid drop. AML12 mouse hepatocytes, BODIPY lipid droplet imaging; droplets induced with 100 µM oleic acid. inhibition, % at 5.2 µM. hit rate 65% among 870. AID 463183;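 active = inhibition of lipid droplet metric at least 50%, with more than 300 cells in each of four replicates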;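 note: plate controls were DMSO with oleic acid for no effect and 5 µM Triacsin-C for full effect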
AML12 cytotox: AML12 hepatocyte cytotoxicity (counter-screen); hit rate 3% among 870; z-score at 5 µM; AML12 mouse hepatocytes, DAPI nuclear morphology cytotoxicity imaging; active compounds read high; cells fed 100 µM oleate overnight; AID 463200; shares compounds with Hep lipid drop; in the data active = z-score above about 6.3;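 note: compound exposure lasted overnight at 37 °C before fixation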
AML12 tox conf: confirmation of cytotoxicity in AML12 mouse hepatocytes | shares compounds with Hep lipid drop | AML12 mouse hepatocyte viability, ATP luminescence; cells loaded with 100 µM oleic acid | cytotoxicity, % at 50 µM | 530 tested, under 10 active | AID 463219;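 active = cytotoxicity above 50% in each of four replicates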;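 note: compound exposure lasted overnight at 37 °C before the ATP read; 0% = DMSO-treated cells and 100% = wells with no cells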
* = called active by the depositor; / = no result shown.

SMILES	Arrestin-AP2 inh	M18AAP inhibitor	CendR NRP1 mod	sPLA2-III inh	HTR2A ag	Hep lipid drop	Lipid drop inh	AML12 cytotox	AML12 tox conf
COC(=O)c1ccc(C2=NOC(C)(c3sc(-c4ccc(Cl)cc4)nc3C)C2)cc1 (stereo not given)	-1.9	/	14.3	-5.2	-3.2	55.6*	58.0*	-0.0909	5.7
CC1(Cc2cc(Cl)ccc2C(F)(F)F)C(=O)Nc2c(Cl)cccc21 (stereo not given)	/	/	8.9	-7.2	0.5	/	/	/	/
O=S1(=O)N[C@H](Cc2ccccc2)COc2cc(N3CCCC3)ccc21	/	/	/	0.7	/	/	/	/	/
C=CCOc1ccc(-c2nc3c(c(=O)[nH]c(=O)n3Cc3ccccc3)n2CCCOC)cc1	3.0	5.0	0.6	-4.1	-2.5	56.0*	65.0*	0.295	11.1
CC(=O)Nc1sc2c(c1-c1nc3ccccc3s1)CCCNC2	/	/	/	15.5	/	/	/	/	/
CCOc1ccccc1N1CCN(C(=O)NCc2ccc(C)cc2)CC1	4.7	1.4	-7.5	-4.4	-5.9	65.1*	41.2	0.475	6.5
CCOc1cc(CNC(=O)CCCn2c(=O)c3cccn3c3cccnc32)cc(OCC)c1OCC	-3.5	-1.6	12.4	3.7	-0.2	92.3*	107.4*	0.451	-2.2
Cc1nnc(C)n1N=Cc1ccc(Cl)c([N+](=O)[O-])c1	/	/	/	5.9	/	/	/	/	/
Cc1ccc(-c2c(C)nn3c(N4CCOCC4)cc(C)nc23)cc1	-20.2	0.5	5.3	3.2	-11.7	70.6*	108.3*	0.364	4.1
Cc1ccc(C)c(NC(=O)Cn2cc(C(=O)C3CC3)c3ccccc32)c1	-10.7	4.4	7.9	2.8	-1.7	75.2*	93.7*	-0.527	18.9
Cc1cccc(C)c1NC(=O)C(c1ccccc1)n1c(=O)c(-c2ccco2)nc2ccccc21 (stereo not given)	/	/	-64.6	6.0	0.2	/	/	/	/
COc1ccc(C)cc1S(=O)(=O)N(CC(=O)O)c1ccc(C)cc1	3.5	3.7	-8.6	-0.8	2.1	53.3*	11.7	-0.548	/
COc1ccc(NC(=O)C2CCCN2S(=O)(=O)c2cccc3nsnc23)c(OC)c1 (stereo not given)	22.5	-7.1	-9.3	/	-1.4	-23.1	/	/	/
CC(=O)Nc1ccc(NC(=O)COc2ccc(-c3ccc(C#N)cc3)cc2)cc1	43.5	/	0.0	8.0	11.2	/	/	/	/
COc1ccc(N=NC2C(=O)N(c3ccccc3)N=C2C)cc1 (stereo not given)	7.5	-1.1	-1.3	-6.0	0.7	52.5*	101.7*	-0.497	9.6
CCc1c(C#N)c(SCCC(=O)Nc2ccc(OC)cc2)nc2c1C(=O)CC(C)(C)C2	5.8	1.7	-1.7	-4.1	-2.6	54.1*	88.8*	0.839	0.1
Cc1cc(=O)[nH]c(SCC(=O)Nc2cccc(S(=O)(=O)N3CCOCC3)c2)n1	-1.8	/	-9.1	0.4	0.7	/	/	/	/
CCOc1ccccc1NC(=O)CC1Nc2cc(C)c(C)cc2NC1=O (stereo not given)	23.4	9.9	-5.9	-16.8	-1.6	58.6*	66.6*	1.3	/
O=S1(=O)CC2c3ccccc3CCN2CN1CCc1ccccc1 (stereo not given)	/	/	/	5.0	/	/	/	/	/
O=[N+]([O-])c1cc(/C=N/NC(=S)Nc2ccccc2Cl)ccc1Cl	-13.1	-8.4	-0.1	3.8	-2.7	-18.4	/	/	/
CCc1ccc(OCc2ccc(C(=O)O)o2)cc1	20.8	-9.4	-0.8	-1.9	1.9	59.2*	15.7	-0.0269	/
N=c1n(CCO)c2ccccc2n1CCN1CCCCC1	10.7	-14.3	-5.3	5.0	-2.3	-1.4	/	/	/
CCN(CC)S(=O)(=O)c1ccc(OC)c(NC(=O)COc2ccc3c(C)cc(=O)oc3c2)c1	-6.4	0.1	-2.2	8.8	-6.5	5.2	/	/	/
Nc1ccc(CC(N)c2csc(Nc3cc(Oc4ccccc4)ncn3)n2)cc1 (stereo not given)	/	/	-9.5	14.8	-2.2	/	/	/	/
Cc1cc2c(cc1S(=O)(=O)Nc1cccc(C)c1C)n(C)c(=O)c(=O)n2C	4.1	3.3	8.6	-3.5	0.0	54.1*	66.0	-0.537	/
SMILES	Arrestin-AP2 inh	M18AAP inhibitor	CendR NRP1 mod	sPLA2-III inh	HTR2A ag	Hep lipid drop	Lipid drop inh	AML12 cytotox	AML12 tox conf
CCN(CC)S(=O)(=O)c1cc(NC(=O)C(C)OC(=O)c2[nH]c(C)c(C(C)=O)c2C)ccc1C (stereo not given)	-1.7	4.4	-12.5	-43.0	-2.5	127.7*	51.3	-0.37	/
Cc1cc(N2CCOCC2)n2nc(C)c(-c3ccccc3Cl)c2n1	-3.0	7.0	6.4	2.5	-8.7	78.2*	106.7*	-0.158	7.3
O=C(C(=O)N1CCN(S(=O)(=O)c2ccc(Cl)cc2)CC1)c1cccc(C(F)(F)F)c1	/	/	/	9.5	/	/	/	/	/
CC(=O)c1ccc(N2CCN(Cc3nc4ccccc4[nH]3)CC2)cc1	-4.4	6.4	-5.5	3.7	0.1	-4.6	/	/	/
COc1ccc(S(=O)(=O)Nc2cc(Sc3ncn[nH]3)c(O)cc2C)cc1	/	/	-5.9	-69.2	-2.1	/	/	/	/
Cc1cc(C(=O)N[C@@H](c2ccccc2)[C@]2(C)C[C@H]2[C@@H](C)C(=O)Nc2ccc3ccccc3c2)no1	-3.7	-0.1	21.7*	-21.6	-12.8	95.5*	101.1*	0.525	/
CC(C)(O)c1[nH]c2ccc(C(F)(F)F)cc2c1C(C)(C)O	10.1	1.1	-10.0	-0.2	5.2	/	/	/	/
COC(=O)C1CN(Cc2cn(CCC3OCCO3)nn2)CCS(=O)(=O)N1Cc1ccc(F)cc1 (stereo not given)	/	/	/	9.6	/	/	/	/	/
CCc1ccc(NS(=O)(=O)c2cc3c(cc2C)n(C)c(=O)c(=O)n3C)cc1	-1.0	3.9	-17.8	-2.3	3.4	50.7*	92.5*	-0.7	5.5
O=C1OCc2cccc([N+](=O)[O-])c21	-4.5	0.3	-1.4	1.5	6.6	/	/	/	/
O=C(Nc1ccc(-c2csc(Nc3ccc(Cl)cc3)n2)cc1)c1cccc(C(F)(F)F)c1	/	/	/	11.4	/	71.9*	99.9*	3.34	10.0
COc1ccc(F)cc1-c1cc(NC=O)c2ncc(-c3cccc(C(F)(F)F)c3)n2c1	/	/	-17.9	6.0	4.5	/	/	/	/
COc1cccc(N2CCN(C(=O)c3ccc(OC)c(S(=O)(=O)NC4CC4)c3)CC2)c1	/	/	-7.6	-5.6	-4.7	/	/	/	/
CC(=O)c1c(C)[nH]c(C(=O)Nc2nc(-c3ccc(-c4ccccc4)cc3)cs2)c1C	-2.6	-0.3	-7.7	-3.6	-3.5	95.0*	-2.2	-0.391	/

Screening data (PubChem)
